These results are taken from ChEMBL document CHEMBL4130626, “α-Arylidene Diacylglycerol-Lactones (DAG-Lactones) as Selective Ras Guanine-Releasing Protein 3 (RasGRP3) Ligands” (J Med Chem, 2018).

Broadly, the Ki is the equilibrium dissociation constant of an inhibitor or competing ligand from its target. For orientation: EC50 means the concentration at which the effect is half-maximal.

For test [1], the target named is Protein kinase C alpha type (Homo sapiens, UniProt P17252). In words: Displacement of [3H]PDBu from full length recombinant human PKCalpha expressed in baculovirus expression system after 5 mins by scintillation counting. The procedure, abridged: (§1)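 Competition of [3H]PDBu binding by polyethylene glycol precipitation, with 100 µg/ml phosphatidylserine and ≤0.003% Triton X-100, 5 min at 37 °C. Proteins: full-length purified human PKCα, PKCε; full-length RasGRP1; MBP-RasGRP3 from E. coli BL21(DE3) induced with 0.3 mM IPTG 6 h at room temperature. Ki mean ± SEM of ≥2 experiments, triplicate points.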
A general note: Displacement assays read how much labelled ligand stays bound in the presence of the test substance.

The target of test [2] is T1, Ras guanyl-releasing protein 3 (Homo sapiens, UniProt Q8IV61).
T1 sequence (Q8IV61 whole entry): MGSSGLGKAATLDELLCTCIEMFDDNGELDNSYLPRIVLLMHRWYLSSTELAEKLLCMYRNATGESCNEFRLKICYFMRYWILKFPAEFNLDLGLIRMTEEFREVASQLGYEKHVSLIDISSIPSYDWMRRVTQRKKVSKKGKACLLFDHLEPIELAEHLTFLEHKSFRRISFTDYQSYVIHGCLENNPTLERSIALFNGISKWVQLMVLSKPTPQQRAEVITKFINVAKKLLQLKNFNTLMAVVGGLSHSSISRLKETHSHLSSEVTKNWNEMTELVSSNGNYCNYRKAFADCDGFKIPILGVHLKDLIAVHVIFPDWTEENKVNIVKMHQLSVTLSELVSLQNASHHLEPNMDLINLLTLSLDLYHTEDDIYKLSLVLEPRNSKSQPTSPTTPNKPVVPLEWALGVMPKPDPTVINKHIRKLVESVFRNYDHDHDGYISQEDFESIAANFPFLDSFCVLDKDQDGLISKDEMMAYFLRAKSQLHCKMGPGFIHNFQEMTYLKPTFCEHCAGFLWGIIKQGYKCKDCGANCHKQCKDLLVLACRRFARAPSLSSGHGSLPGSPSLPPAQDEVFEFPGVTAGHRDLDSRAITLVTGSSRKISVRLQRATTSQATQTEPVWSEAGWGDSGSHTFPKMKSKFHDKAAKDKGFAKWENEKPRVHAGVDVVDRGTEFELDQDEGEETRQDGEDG
The experiment in a line: Activation of GFP-tagged RasGRP3 (unknown origin) expressed in human LNCAP cells after 30 mins by immunoblot method. Type of test: cell-based. The essentials: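 Cells expressing GFP-RasGRP1/3 (HEK293 or LNCaP, 48 h after plating, transfected; expression checked by fluorescence 24-48 h later) or Ramos with endogenous RasGRP3 treated with half-log increasing concentrations (max 10 µM), 1000 nM PMA or DMSO, 37 °C, 30 min, 5% CO2. RasGTP by Raf1 RBD bead pulldown and anti-Pan-Ras immunoblot; pERK by western blot. Band intensities normalized to 1000 nM PMA; EC50 from n = 3.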

Test [3] deals with T1, Ras guanyl-releasing protein 3. In words: Displacement of [3H]PDBu from full length MBP-tagged human RasGRP3 expressed in Escherichia coli BL21 (DE3) after 5 mins by scintillation counting. The procedure, abridged:
as §1

Test [4] concerns the target T2, Protein kinase C delta type (Homo sapiens, UniProt Q05655). In words: Activation of PKCdelta (unknown origin) expressed in HEK293 cells harboring GFP-tagged RasGRP3 assessed as phosphorylation at ser299 residues after 30 mins by immunoblot method. It counts as cell-based. The essentials: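 Cells are GFP-RasGRP3-transfected HEK293, grown in EMEM + 10% FBS. Exposed 30 min at 37 °C, 5% CO2, to half-log concentrations up to 10 µM, 1000 nM PMA or DMSO. Lysed in RIPA with protease and phosphatase inhibitors. 50 µg protein run on 10% SDS-PAGE and blotted for phospho-PKCδ S299; anti-GFP used as loading control. Signal normalised to 1000 nM PMA. EC50 is the mean of n = 3.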
Background: In western blotting, separated proteins are transferred to a membrane and probed.

The species entered for test [5] is Homo sapiens. The experiment in a line: Selectivity ratio of EC50 for PKCdelta (unknown origin) expressed in human LNCAP cells harboring GFP-tagged RasGRP1 to EC50 for GFP-tagged RasGRP1 (unknown origin) expressed in human LNCAP cells. Type of test: cell-based.
The target in test [6] is T3, RAS guanyl-releasing protein 1 (Homo sapiens) (UniProt O95267).
T3 sequence (whole entry): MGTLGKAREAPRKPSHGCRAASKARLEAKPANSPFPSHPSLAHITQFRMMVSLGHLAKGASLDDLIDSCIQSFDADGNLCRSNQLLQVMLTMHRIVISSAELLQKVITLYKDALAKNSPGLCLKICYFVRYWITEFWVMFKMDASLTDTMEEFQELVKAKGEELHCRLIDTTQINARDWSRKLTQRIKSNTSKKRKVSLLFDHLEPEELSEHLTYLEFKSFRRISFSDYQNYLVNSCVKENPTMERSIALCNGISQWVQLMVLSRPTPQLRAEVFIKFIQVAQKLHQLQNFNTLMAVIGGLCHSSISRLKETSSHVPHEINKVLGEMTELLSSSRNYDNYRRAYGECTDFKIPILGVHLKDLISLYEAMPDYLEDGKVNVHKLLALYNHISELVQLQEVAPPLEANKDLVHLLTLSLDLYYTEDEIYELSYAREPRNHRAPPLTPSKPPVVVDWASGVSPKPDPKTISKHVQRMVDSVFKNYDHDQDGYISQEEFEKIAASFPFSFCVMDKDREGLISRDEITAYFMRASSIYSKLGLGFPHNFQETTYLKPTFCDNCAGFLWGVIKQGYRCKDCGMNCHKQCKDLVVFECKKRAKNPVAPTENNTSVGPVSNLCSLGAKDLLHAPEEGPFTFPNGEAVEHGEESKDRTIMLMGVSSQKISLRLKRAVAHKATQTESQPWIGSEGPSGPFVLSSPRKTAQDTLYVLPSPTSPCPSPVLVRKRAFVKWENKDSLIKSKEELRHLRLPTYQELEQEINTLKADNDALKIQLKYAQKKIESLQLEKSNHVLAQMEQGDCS
In words: Displacement of [3H]PDBu from full length MBP-tagged human RasGRP1 expressed in Escherichia coli BL21 (DE3) after 5 mins in presence of phosphatidylserine by scintillation counting. The procedure, abridged:
as §1

The species named for test [7] is Homo sapiens. The experiment in a line: Selectivity ratio of EC50 for PKCdelta (unknown origin) expressed in HEK293 cells harboring GFP-tagged RasGRP3 to EC50 for GFP-tagged RasGRP3 (unknown origin) expressed in HEK293 cells assessed as ERK1/2 phosphorylation. It counts as cell-based.
For test [8], the target named is T2, Protein kinase C delta type. In words: Activation of PKCdelta (unknown origin) expressed in human LNCAP cells harboring GFP-tagged RasGRP3 assessed as phosphorylation at ser299 residues after 30 mins by immunoblot method. Type of test: cell-based. The procedure, abridged:
(§2)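 PKCδ activation read as phospho-S299 on western blots of lysates (50 µg protein, 10% SDS-PAGE, milk blocking, anti-PKCδS299 overnight). Cells: GFP-RasGRP1/3-transfected HEK293 or LNCaP, or Ramos, treated 30 min at 37 °C with half-log doses (maximum 10 µM), 1000 nM PMA or DMSO. Scanned intensities normalized to 1000 nM PMA; EC50 mean ± SEM, n = 3; values above 10 µM extrapolated.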

For test [9] the target is unchanged. In words: Activation of PKCdelta (unknown origin) expressed in human LNCAP cells harboring GFP-tagged RasGRP1 assessed as phosphorylation at ser299 residues after 30 mins by immunoblot method. It counts as cell-based. The essentials:
as §2

Each structure is given as a SMILES string. Active and inactive are the calls of the source. No cut-off for these calls is given here.

T2 sequence (Q05655 whole entry): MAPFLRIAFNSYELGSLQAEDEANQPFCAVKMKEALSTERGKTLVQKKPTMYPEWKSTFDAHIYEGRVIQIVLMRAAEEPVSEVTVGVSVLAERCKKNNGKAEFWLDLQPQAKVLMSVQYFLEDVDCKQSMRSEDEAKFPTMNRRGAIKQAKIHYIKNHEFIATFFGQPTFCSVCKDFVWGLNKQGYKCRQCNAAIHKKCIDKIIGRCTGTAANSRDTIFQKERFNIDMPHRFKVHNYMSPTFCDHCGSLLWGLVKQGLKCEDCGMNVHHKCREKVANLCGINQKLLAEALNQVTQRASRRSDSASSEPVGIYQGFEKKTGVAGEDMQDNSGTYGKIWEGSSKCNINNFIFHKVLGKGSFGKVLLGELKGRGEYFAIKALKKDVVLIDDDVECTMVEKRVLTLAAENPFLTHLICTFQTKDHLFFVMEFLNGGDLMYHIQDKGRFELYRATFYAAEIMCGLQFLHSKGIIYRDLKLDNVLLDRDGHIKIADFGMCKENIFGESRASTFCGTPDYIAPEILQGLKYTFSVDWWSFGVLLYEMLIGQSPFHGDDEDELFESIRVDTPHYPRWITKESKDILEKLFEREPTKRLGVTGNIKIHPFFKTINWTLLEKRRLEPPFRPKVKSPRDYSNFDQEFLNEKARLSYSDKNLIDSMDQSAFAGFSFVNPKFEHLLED

`Cn1cc(/C=C2\CC(CO)(COC(=O)C(C)(C)C)OC2=O)c2ccccc21` (centres undefined): the Ki is 0.127 µM in [1] and 0.00175 µM in test [3]. Besides, the EC50 is 0.64 µM in [2], 16.9 µM in test [4], 8.28 µM in [8] and 8.03 µM in test [9]. Moreover, the results for the Ratio EC50 in the test filed under Homo sapiens [5] and in the test listed under Homo sapiens [7] were 8.3 and 3.6, respectively. For the same molecule, the inhibition result in test [6] was “Active”.
